Experimental findings from ChEMBL document CHEMBL1150144, “Total synthesis and biological evaluation of (5Z,9Z)-5,9-hexadecadienoic acid, an inhibitor of human topoisomerase I” (J Nat Prod, 2002) are described below.

Structures are written as SMILES. ≈ marks a conversion by molar mass, not a printed value. Calls of active or inactive are those of the source. The calls are words filed in the database; no cut-off is given here.

Assay [1] deals with T1, DNA topoisomerase 1 (Homo sapiens, UniProt P11387).
T1 sequence (P11387 whole entry): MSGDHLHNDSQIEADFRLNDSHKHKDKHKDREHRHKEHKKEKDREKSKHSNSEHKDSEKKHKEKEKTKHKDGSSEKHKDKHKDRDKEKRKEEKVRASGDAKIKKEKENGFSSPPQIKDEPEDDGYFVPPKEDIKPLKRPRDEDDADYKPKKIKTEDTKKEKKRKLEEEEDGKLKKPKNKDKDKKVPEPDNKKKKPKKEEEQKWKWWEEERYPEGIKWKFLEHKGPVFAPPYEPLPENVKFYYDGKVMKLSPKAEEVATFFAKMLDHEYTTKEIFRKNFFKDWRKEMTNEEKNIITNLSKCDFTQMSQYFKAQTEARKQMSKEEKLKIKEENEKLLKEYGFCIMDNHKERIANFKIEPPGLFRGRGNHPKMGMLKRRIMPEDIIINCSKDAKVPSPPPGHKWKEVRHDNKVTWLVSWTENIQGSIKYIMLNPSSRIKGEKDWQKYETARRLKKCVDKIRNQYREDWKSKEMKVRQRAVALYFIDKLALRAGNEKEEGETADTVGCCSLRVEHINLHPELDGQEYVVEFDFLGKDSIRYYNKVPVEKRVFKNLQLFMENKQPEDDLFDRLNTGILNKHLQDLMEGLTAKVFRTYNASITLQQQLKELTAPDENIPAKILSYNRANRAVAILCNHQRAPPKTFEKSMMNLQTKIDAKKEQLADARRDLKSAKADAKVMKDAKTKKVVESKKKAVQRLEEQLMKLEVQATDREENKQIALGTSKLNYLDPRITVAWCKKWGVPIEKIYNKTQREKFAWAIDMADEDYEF
The experiment in a line: Inhibition of human DNA topoisomerase 1.

The next assay concerns Escherichia coli. The experiment in a line: Antimicrobial activity against Escherichia coli ATCC 25922 after overnight incubation. Type of assay: functional. The method, boiled down: (§1)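 MIC read after overnight incubation of fatty acid with each organism at 37 °C. Endpoint was the highest dilution preventing growth, compared with an uninoculated chemical-control well. Data come from at least three separate experiments in duplicate.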

In assay [2] the target is T2, DNA topoisomerase 1 (Homo sapiens) (UniProt P11387).
T2 sequence (whole entry): T1 sequence (P11387 whole entry)
Nature of the assay: Inhibition of human DNA topoisomerase 1 assessed as inhibition of uncoiling of supercoiled Tetrahymena pHOT1 DNA at […] after 30 mins by agarose gel electrophoresis.

A further assay has as its system Pseudomonas aeruginosa. The experiment in a line: Antimicrobial activity against Pseudomonas aeruginosa ATCC 27853 after overnight incubation. Type of assay: functional. In short, it runs like this: as §1
A further assay relates to Staphylococcus aureus. Nature of the assay: Antimicrobial activity against Staphylococcus aureus ATCC 25923 after overnight incubation. Type of assay: functional. The method, boiled down:
as §1

The next assay has as its system Enterococcus faecalis. The experiment in a line: Antimicrobial activity against Streptococcus faecalis ATCC 29212 after overnight incubation. It is filed as functional. In short, it runs like this:
as §1

For assay [3], the target named is T2, DNA topoisomerase 1 (Homo sapiens). Nature of the assay: Inhibition of human DNA topoisomerase 1 assessed as inhibition of uncoiling of supercoiled Tetrahymena pHOT1 DNA at > 1000 uM after 30 mins by agarose gel electrophoresis. In short, it runs like this: (§2)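 Human placental topoisomerase I (1 unit relaxes 0.5 µg DNA in 15 min at 37 °C) was used with 0.25 µg supercoiled pHOT1 plasmid. Fatty acids in DMSO were tested at final 1000, 800, 500, 100 and 10 µM for 30 min at 37 °C. Reactions were stopped with SDS, then proteinase K (final 0.05 mg/mL, 30 min, 37 °C). Products were run on 1% agarose, stained with ethidium bromide, and bands imaged and quantitated.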

In assay [4] the target is T1, DNA topoisomerase 1. Nature of the assay: Inhibition of DNA topoisomerase 1.
Assay [5] concerns the target T2, DNA topoisomerase 1 (Homo sapiens). The experiment in a line: Inhibition of human DNA topoisomerase 1 assessed as inhibition of uncoiling of supercoiled Tetrahymena pHOT1 DNA at 800 uM after 30 mins by agarose gel electrophoresis. In short, it runs like this: as §2

The molecule `CCCCCCCCCCCCCCCCC/C=C\CC/C=C\CCCC(=O)O` gave an IC50 at DNA topoisomerase 1 [1] of 0.9 µM. This lies in the sub-micromolar range.

Consider `CCCCCCCCCCCCCCCC(=O)O` [PALMITIC ACID], for which the MIC against Escherichia coli, in the assay with Pseudomonas aeruginosa, against Staphylococcus aureus and in the assay on Enterococcus faecalis was > 400 µM throughout. The inhibition result in assay [2] was “inactive”.

`CCCCCCC#CCCC#CCCCC(=O)O`: the inhibition entry in [3] was “inactive”.

`CCCCCCCC/C=C\CCCCCCCC(=O)O` [OLEIC ACID] registered an IC50 on DNA topoisomerase 1 [4] of 31 µM.

As for `CCCCCC/C=C\CC/C=C\CCCC(=O)O`, the result in the assay on Escherichia coli and with Pseudomonas aeruginosa was inactive. In addition, the MIC against Staphylococcus aureus was 80 µM (≈ 20.2 µg/mL); with Enterococcus faecalis it was 200 µM (≈ 50.5 µg/mL). The inhibition result in assay [5] was “Active”.

As to `CC(C)CCC/C=C\CC/C=C\CCCC(=O)O`, the results for the MIC in the assay on Staphylococcus aureus and against Enterococcus faecalis were 240 µM (≈ 60.6 µg/mL) and 160 µM (≈ 40.4 µg/mL), respectively.

Take `CCCCCCCC/C=C/CCCCCCCC(=O)O` [ELAIDIC ACID]: the IC50 against DNA topoisomerase 1 [4] is > 1000 µM.
